Source: paper PMC9072645 (RSC Advances, 2019)

How the values were obtained:
Assay type in all cases: biochemical
[1] = molecular target: T1, hrPREP (Homo sapiens, UniProt P48147); assay: Inhibition of hrPREP
T1 sequence (P48147 1-710): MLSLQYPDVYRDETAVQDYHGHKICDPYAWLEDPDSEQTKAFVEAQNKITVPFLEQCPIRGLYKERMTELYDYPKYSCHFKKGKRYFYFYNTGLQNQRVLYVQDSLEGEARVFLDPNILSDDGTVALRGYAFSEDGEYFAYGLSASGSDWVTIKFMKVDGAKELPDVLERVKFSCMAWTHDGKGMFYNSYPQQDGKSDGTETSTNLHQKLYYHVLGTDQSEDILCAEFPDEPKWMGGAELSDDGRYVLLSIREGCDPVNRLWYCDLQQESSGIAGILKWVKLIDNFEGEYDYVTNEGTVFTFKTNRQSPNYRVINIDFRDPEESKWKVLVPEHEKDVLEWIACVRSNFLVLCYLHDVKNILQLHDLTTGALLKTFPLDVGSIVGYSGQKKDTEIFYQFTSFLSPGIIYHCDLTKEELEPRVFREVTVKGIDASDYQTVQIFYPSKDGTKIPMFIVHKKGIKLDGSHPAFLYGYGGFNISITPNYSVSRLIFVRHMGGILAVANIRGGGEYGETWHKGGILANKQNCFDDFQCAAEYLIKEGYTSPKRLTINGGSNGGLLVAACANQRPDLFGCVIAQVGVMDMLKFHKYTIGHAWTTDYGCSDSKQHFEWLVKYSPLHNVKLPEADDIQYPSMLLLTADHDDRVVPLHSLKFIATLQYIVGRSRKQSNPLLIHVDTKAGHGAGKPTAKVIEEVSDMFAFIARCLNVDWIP

[2] = molecular target: hrDPP IV (Homo sapiens, UniProt P27487); assay: Inhibition of hrDPP IV
Chain of hrDPP IV (P27487 whole entry): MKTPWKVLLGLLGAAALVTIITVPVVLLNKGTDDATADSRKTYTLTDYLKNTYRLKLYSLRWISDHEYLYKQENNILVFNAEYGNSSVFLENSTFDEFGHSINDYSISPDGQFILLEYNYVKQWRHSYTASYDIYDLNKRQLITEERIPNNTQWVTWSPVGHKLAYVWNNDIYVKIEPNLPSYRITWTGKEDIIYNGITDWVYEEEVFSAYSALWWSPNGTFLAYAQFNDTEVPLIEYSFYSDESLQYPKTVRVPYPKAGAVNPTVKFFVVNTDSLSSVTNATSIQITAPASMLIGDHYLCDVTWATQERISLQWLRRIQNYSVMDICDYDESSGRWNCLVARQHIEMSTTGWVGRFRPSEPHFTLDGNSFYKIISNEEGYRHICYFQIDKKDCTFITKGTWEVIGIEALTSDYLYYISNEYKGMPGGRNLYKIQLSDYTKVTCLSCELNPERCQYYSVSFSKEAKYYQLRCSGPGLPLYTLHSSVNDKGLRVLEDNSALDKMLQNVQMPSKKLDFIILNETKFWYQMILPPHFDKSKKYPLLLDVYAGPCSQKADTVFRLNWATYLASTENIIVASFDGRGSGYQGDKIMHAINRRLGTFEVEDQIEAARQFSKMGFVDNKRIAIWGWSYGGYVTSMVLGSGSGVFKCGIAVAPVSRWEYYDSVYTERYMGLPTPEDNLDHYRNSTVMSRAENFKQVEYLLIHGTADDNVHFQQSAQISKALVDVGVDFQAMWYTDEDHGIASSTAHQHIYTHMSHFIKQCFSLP
In short: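 Recombinant human DPP IV, 0.01 μg per well, in 25 mM Tris, 1 mg mL−1 BSA, pH 8.0. Enzyme preincubated 30 min at 37 °C with test compound […]. Residual activity was read with 50 μM H-Gly-Pro-AMC as fluorescence increase over 60 min at 37 °C, 360/460 nm. Triplicate wells, repeated twice. IC50 determined graphically.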

[3] = molecular target: T2, human recombinant (hr) FAP (Homo sapiens, UniProt Q12884); assay: Inhibition of hrFAP
T2 sequence (Q12884 1-760): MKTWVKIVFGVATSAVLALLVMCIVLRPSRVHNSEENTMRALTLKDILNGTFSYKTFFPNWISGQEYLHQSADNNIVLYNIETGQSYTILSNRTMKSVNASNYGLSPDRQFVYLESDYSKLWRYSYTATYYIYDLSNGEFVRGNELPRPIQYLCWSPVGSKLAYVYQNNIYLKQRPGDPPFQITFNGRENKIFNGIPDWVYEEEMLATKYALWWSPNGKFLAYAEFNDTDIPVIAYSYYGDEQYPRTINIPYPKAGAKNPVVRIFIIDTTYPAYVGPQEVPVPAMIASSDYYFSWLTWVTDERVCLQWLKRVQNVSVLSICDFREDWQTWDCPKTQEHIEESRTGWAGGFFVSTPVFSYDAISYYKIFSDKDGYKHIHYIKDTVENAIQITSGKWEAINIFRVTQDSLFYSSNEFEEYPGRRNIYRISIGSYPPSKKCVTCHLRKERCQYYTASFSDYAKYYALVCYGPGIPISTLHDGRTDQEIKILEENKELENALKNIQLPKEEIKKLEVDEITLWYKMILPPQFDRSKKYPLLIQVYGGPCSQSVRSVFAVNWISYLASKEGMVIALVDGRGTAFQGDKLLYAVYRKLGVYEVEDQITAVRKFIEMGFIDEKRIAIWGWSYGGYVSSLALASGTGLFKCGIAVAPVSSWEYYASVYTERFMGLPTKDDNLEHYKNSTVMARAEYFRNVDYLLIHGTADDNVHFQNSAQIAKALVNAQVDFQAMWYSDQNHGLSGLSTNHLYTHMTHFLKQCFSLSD
In short: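 Recombinant human FAP, 0.01 μg per well, in 50 mM Tris, 1 M NaCl, 1 mg mL−1 BSA, pH 7.5. Preincubated 30 min at 37 °C with test compound at 5, 10, 20, 50 and 100 nM. Then 50 μM Z-Gly-Pro-AMC was added and the fluorescence increase followed for 60 min at 37 °C (λex/λem 360/460 nm). Triplicate wells, experiment repeated twice. IC50 determined graphically; Ki calculated.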

Structure (SMILES): N#C[C@@H]1CCCN1C(=O)CNC(=O)c1ccnc2ccc(Br)cc12 [compound 5, (S)-6-bromo-N-(2-(2-cyanopyrrolidin-1-yl)-2-oxoethyl)quinoline-4-carboxamide]
- IC50 [1]: > 100000 nM
- selectivity index SI FAP/PREP ([1]; FAP with respect to PREP): higher than 3300
- IC50 [2]: > 100000 nM
- selectivity index SI FAP/DPP IV ([2]; FAP with respect to DPP IV): higher than 3300
- IC50 [3]: 30 ± 5 nM
- Ki [3]: 12 ± 1.8 nM
